Test results from ChEMBL document CHEMBL2062465, “Sesquiterpenoids from Incarvillea arguta: absolute configuration and biological evaluation” (J Nat Prod, 2012).
Activity calls are given as the source filed them. No cut-off for these calls is given here. Peptide text beside a SMILES is read from it. * marks the point of attachment. Cbz = O=C(OCc1ccccc1)*

Assays:
RAW264.7 [1] = test: Antiinflammatory activity in mouse RAW264.7 cells assessed as inhibition of LPS-stimulated NO production after 18 hrs by Griess reagent method; assay type: functional, cell-based; details: RAW264.7, 18 h
Method in brief: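 NO release measured in LPS-stimulated RAW264.7 macrophages. DMSO wells were included, and MG-132 (proteasome inhibitor) served as positive control. Cell viability was checked by MTT in each experiment. IC50 was derived.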

SW480 = test: Cytotoxicity against human SW480 cells after 48 hrs by MTT assay; assay type: functional, cell-based; details: SW480, 48 h
Method in brief: (§1)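 MTT viability assay on human tumour lines. Adherent cells were seeded and allowed to attach 12 h before drug addition. Suspension cells were seeded immediately before dosing at (1−2) × 10^5 cells/mL. Cells were exposed to a range of concentrations for 48 h. Cisplatin and taxol were positive controls. IC50 values were calculated from viability.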

SMMC-7721 = test: Cytotoxicity against human SMMC7721 cells after 48 hrs by MTT assay; assay type: functional, cell-based; details: SMMC-7721, 48 h; method in brief: as §1
HL-60 = test: Cytotoxicity against human HL60 cells after 48 hrs by MTT assay; assay type: functional, cell-based; details: HL-60, 48 h; method in brief: as §1
MCF7 = test: Cytotoxicity against human MCF7 cells after 48 hrs by MTT assay; assay type: functional, cell-based; details: MCF7, 48 h; method in brief: as §1
RAW264.7 [2] = test: Cytotoxicity against mouse RAW264.7 cells at 0.04 to 25 uM by MTT assay; assay type: cell-based; details: raw264.7, 25 µM
Method in brief: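 Viability of RAW264.7 macrophages was checked by MTT alongside each NO-production experiment, at 0.04, 0.2, 1, 5 and 25 μM.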

A549 = test: Induction of intracellular calcium influx in human A549 cells at 10 uM after 12 hrs by fluorescence analysis; assay type: functional, cell-based
Method in brief: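 A549 cells were seeded at 0.5 × 10^4 cells/well and grown 12 h. They were loaded with Fluo-4 AM for 30 min, then washed three times with HBSS. Compounds were tested at 10 μM in Ca2+-containing HBSS. Intracellular calcium was imaged and analysed on an automated cell-based fluorescence-imaging system.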

SMILES	IC50 (RAW264.7 [1]) [µM]	IC50 (SW480) [µM]	IC50 (SMMC-7721) [µM]	IC50 (HL-60) [µM]	IC50 (MCF7) [µM]	Activity (RAW264.7 [2])	Activity (A549)
C=C(CO)[C@@H]1CC(=O)C2=CCC[C@H](C)[C@@]2(C)C1 [ARGUTOSINE B]	5.7	15.6	34.1	15.2	13.5	Non-toxic	–
C[C@H]1CCC=C2C(=O)C=C([C@]3(CO)CC[C@@](O)(CO)C4=C3C(=O)C3=CCC[C@H](C)[C@@]3(C)C4)C[C@@]21C [DIINCARVILONE A]	–	> 40	> 40	> 40	> 40	–	Active
C[C@H]1CCC=C2C(=O)C=C([C@]3(CO)CC[C@](O)(CO)C4=C3C(=O)C3=CCC[C@H](C)[C@@]3(C)C4)C[C@@]21C [DIINCARVILONE B]	–	> 40	> 40	> 40	> 40	–	Active
C[C@H]1CCC=C2C(=O)C=C([C@]3(CO)CC[C@@H](CO)C4=C3C(=O)C3=CCC[C@H](C)[C@@]3(C)C4)C[C@@]21C [DIINCARVILONE C]	–	> 40	> 40	> 40	> 40	–	–
C[C@H]1CCC=C2C(=O)C=C([C@]3(CO)CCC(=O)C4=C3C(=O)C3=CCC[C@H](C)[C@@]3(C)C4)C[C@@]21C [DIINCARVILONE D]	–	> 40	> 40	> 40	> 40	–	Active
C[C@H](CO)C1=CC(=O)C2=CCC[C@H](C)[C@@]2(C)C1 [INCARVILONE A]	–	> 40	> 40	> 40	> 40	–	–
CC(C)C[C@@H](C=O)NC(=O)[C@H](CC(C)C)NC(=O)[C@H](CC(C)C)NC(=O)OCc1ccccc1 [MG-132] (Cbz-Leu-Leu-Leu-aldehyde)	0.08	–	–	–	–	–	–
